Measured values reported in ChEMBL document CHEMBL1121388, “Analgesic narcotic antagonists. 2. 8-Alkymorphinan-6-ones” (J Med Chem, 1980).
The source made the active and inactive calls. The calls are words filed in the database; no cut-off is given here.

Assays:
[1] = test system: Mus musculus; test: The effective dose was measured by using mouse writhing assay after the compound administered subcutaneously.; format: functional; conditions: sc
Outline: (§1)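 Analgesia in the mouse writhing test induced by acetic acid, with compound given subcutaneously. Salts were dissolved in distilled H₂O; free bases were dissolved by dropwise 1 N HCl and then diluted.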

[2] = test system: Rattus norvegicus; test: The Effective dose was measured by using rat tail flick assay after the compound administered intraperitoneally at a dose of 50 uM/Kg; IA means inactive at the given dose; format: functional, organism-based
[3] = test system: Rattus norvegicus; test: Effective dose was measured by using rat tail flick assay after subcutaneous administration; format: functional; conditions: sc
Outline: (§2)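 Agonist activity in the rat heat-stimulus tail-flick test. Drug was given subcutaneously and rats were tested 20 min after dosing. Salts were dissolved in distilled H₂O; free bases were dissolved with dropwise 1 N HCl and then diluted. ED₅₀ or inactivity/lethality recorded at the dose indicated.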

[4] = test system: Mus musculus; test: The Effective dose was measured by using mouse writhing assay after the compound administered subcutaneously at a dose of 25 umol/kg; IA means inactive at the given dose; format: functional, organism-based; outline: as §1
[5] = test system: Rattus norvegicus; test: The effective dose was measured by using rat tail flick assay after the compound administered intraperitoneally.; format: functional; conditions: ip
[6] = species on record: Rattus norvegicus; test: Ratio of agonist to that of antagonist activity; format: functional
[7] = test system: Rattus norvegicus; test: The Effective dose was measured by using rat tail flick assay after the compound administered subcutaneously at a dose 27umol/kg; IA means inactive at the given dose; format: functional, organism-based; outline: as §2
[8] = test system: Mus musculus; test: The Effective dose was measured by using mouse writhing assay after the compound administered subcutaneously at a dose 27umol/kg; IA means inactive at the given dose; format: functional, organism-based; outline: as §1
[9] = test system: Rattus norvegicus; test: The Effective dose was measured by using rat tail flick assay after the compound administered intraperitoneally at a dose of 25 umol/kg; IA means inactive at the given dose; format: functional, organism-based
[10] = test system: Mus musculus; test: The Effective dose was measured by using mouse writhing assay after the compound administered subcutaneously at a dose of 22 umol/kg; IA means inactive at the given dose; format: functional, organism-based; outline: as §1
[11] = test system: Rattus norvegicus; test: The Effective dose was measured by using rat tail flick assay after the compound administered intraperitoneally at a dose of 50 umol/kg; IA means inactive at the given dose; format: functional, organism-based
[12] = test system: Mus musculus; test: The Effective dose was measured by using mouse writhing assay after the compound administered subcutaneously at a dose of 50 umol/kg; IA means inactive at the given dose; format: functional, organism-based; outline: as §1
[13] = test system: Mus musculus; test: The Effective dose was measured by using mouse writhing assay after the compound administered subcutaneously at a dose of 24 umol/kg; IA means inactive at the given dose; format: functional, organism-based; outline: as §1
[14] = test system: Mus musculus; test: The Effective dose was measured by using mouse writhing assay 5 min after the compound administered subcutaneously; format: functional; conditions: sc

Row | SMILES | ED50 [1] [µmol/kg] | ED50 [5] [µmol/kg] | further results
1 | CCC[C@H]1CC(=O)CC23CCN(CC4CCC4)C(Cc4ccc(OC)cc42)[C@H]13 (stereo partly drawn) | 34 |  | ED50 [2]: inactive
2 | COc1ccc2c3c1O[C@H]1C(=O)CC[C@H]4[C@@H](C2)N(C)CC[C@]314 [HYDROCODONE] |  |  | ED50 [3]: 5.2 µmol/kg
3 | COc1ccc2c(c1)C13CCN(C)C(C2)[C@@H]1CCC(=O)C3 (stereo partly drawn) | 1.72 |  | ED50 [3]: 2.32 µmol/kg
4 | CC[C@@H]1CC(=O)CC23CCN(CC4CC4)C(Cc4ccc(O)cc42)[C@@H]13 (stereo partly drawn) |  | 0.88 | ED50 [4]: inactive
5 | C=CCN1CC[C@]23c4c5ccc(O)c4O[C@H]2[C@@H](O)C=C[C@H]3[C@H]1C5 [NALORPHINE] |  |  | Ratio [6]: 1.42
6 | C[C@@H]1CC(=O)CC23CCN(CC4CCC4)C(Cc4ccc(O)cc42)[C@@H]13 (stereo partly drawn) | 5.98 | 12.8 | 
7 | CCC[C@H]1CC(=O)CC23CCN(CC4CC4)C(Cc4ccc(O)cc42)[C@H]13 (stereo partly drawn) |  | 24.3 | ED50 [4]: inactive
8 | O=C1CC[C@@H]2C3Cc4ccc(O)cc4C2(CCN3CC2CCC2)C1 (stereo partly drawn) | 2.6 | 13.8 | 
9 | CN1CCC23CC(=O)CC[C@@H]2C1Cc1ccc(O)cc13 (stereo partly drawn) | 0.75 |  | ED50 [3]: 1.33 µmol/kg
10 | C[C@@H]1CC(=O)CC23CCN(C)C(Cc4ccc(O)cc42)[C@@H]13 (stereo partly drawn) | 1.18 |  | ED50 [3]: 0.93 µmol/kg
11 | CC[C@H]1CC(=O)CC23CCN(CC4CC4)C(Cc4ccc(OC)cc42)[C@H]13 (stereo partly drawn) | 4.4 | > 50 | 
12 | CCC[C@H]1CC(=O)CC23CCN(C)C(Cc4ccc(O)cc42)[C@H]13 (stereo partly drawn) |  |  | ED50 [7]: inactive; ED50 [8]: inactive
13 | CC[C@H]1CC(=O)CC23CCN(C)C(Cc4ccc(O)cc42)[C@H]13 (stereo partly drawn) | 2.29 |  | ED50 [3]: 33 µmol/kg
14 | COc1ccc2c(c1)[C@]13CCN(CC4CC4)[C@H](C2)[C@@H]1[C@@H](C)CC(=O)C3 | 0.71 | 4.27 | Ratio [6]: 0.17
15 | COc1ccc2c(c1)C13CCN(CC4CCC4)C(C2)[C@H]1[C@H](C)CC(=O)C3 (stereo partly drawn) | 47 |  | ED50 [9]: inactive
16 | CCC[C@@H]1CC(=O)CC23CCN(CC4CC4)C(Cc4ccc(OC)cc42)[C@@H]13 (stereo partly drawn) |  | 6.4 | ED50 [10]: inactive
17 | CC[C@H]1CC(=O)CC23CCN(CC4CCC4)C(Cc4ccc(OC)cc42)[C@H]13 (stereo partly drawn) | 14.2 |  | ED50 [11]: inactive
18 | CC[C@H]1CC(=O)CC23CCN(C)C(Cc4ccc(OC)cc42)[C@H]13 (stereo partly drawn) | 3.23 |  | ED50 [3]: 10.6 µmol/kg
19 | C[C@@H]1CC(=O)CC23CCN(CC4CC4)C(Cc4ccc(O)cc42)[C@@H]13 (stereo partly drawn) |  | 0.89 | ED50 [4]: inactive
20 | CC[C@@H]1CC(=O)CC23CCN(C)C(Cc4ccc(O)cc42)[C@@H]13 (stereo partly drawn) | 2.11 |  | ED50 [3]: 2.31 µmol/kg
21 | C[C@H]1[C@H]2Cc3ccc(O)cc3[C@]1(C)CCN2CC1CC1 [CYCLAZOCINE] | 0.41 | 0.81 | Ratio [6]: 0.5
22 | CCC[C@H]1CC(=O)CC23CCN(CC4CCC4)C(Cc4ccc(O)cc42)[C@H]13 (stereo partly drawn) | 1.06 | 7.67 | 
23 | CC(C)=CCN1CC[C@]2(C)c3cc(O)ccc3C[C@H]1[C@H]2C [(+)-PENTAZOCINE] |  |  | Ratio [6]: 0.36
24 | COc1ccc2c(c1)C13CCN(CC4CC4)C(C2)[C@H]1[C@H](C)CC(=O)C3 (stereo partly drawn) | > 80 | 9 | 
25 | CC[C@H]1CC(=O)CC23CCN(CC4CC4)C(Cc4ccc(O)cc42)[C@H]13 (stereo partly drawn) |  | 4.7 | ED50 [12]: inactive
26 | CN1CCC23CC(=O)CC[C@H]2C1Cc1ccc(O)cc13 (stereo partly drawn) | 0.52 |  | ED50 [3]: 70 µmol/kg
27 | CCC[C@@H]1CC(=O)CC23CCN(CC4CC4)C(Cc4ccc(O)cc42)[C@@H]13 (stereo partly drawn) |  | 3.34 | ED50 [13]: inactive
28 | O=C1CC[C@H]2C3Cc4ccc(O)cc4C2(CCN3CC2CCC2)C1 (stereo partly drawn) | 0.047 |  | ED50 [9]: inactive
29 | CC[C@H]1CC(=O)CC23CCN(CC4CCC4)C(Cc4ccc(O)cc42)[C@H]13.Cl (stereo partly drawn) |  | 0.82 | ED50 [14]: 0.54 µmol/kg; Ratio [6]: 0.65
